The record followed here is ChEMBL document CHEMBL5661979, “Pharmacological inhibition of BMK1 suppresses tumor growth through promyelocytic leukemia protein” (Cancer Cell, 2010).

Assay type in all cases: subcellular
The target of assay [1] is T1, Phosphatidylinositol 5-phosphate 4-kinase type-2 alpha (Homo sapiens, UniProt P48426).
T1 sequence (P48426 whole entry): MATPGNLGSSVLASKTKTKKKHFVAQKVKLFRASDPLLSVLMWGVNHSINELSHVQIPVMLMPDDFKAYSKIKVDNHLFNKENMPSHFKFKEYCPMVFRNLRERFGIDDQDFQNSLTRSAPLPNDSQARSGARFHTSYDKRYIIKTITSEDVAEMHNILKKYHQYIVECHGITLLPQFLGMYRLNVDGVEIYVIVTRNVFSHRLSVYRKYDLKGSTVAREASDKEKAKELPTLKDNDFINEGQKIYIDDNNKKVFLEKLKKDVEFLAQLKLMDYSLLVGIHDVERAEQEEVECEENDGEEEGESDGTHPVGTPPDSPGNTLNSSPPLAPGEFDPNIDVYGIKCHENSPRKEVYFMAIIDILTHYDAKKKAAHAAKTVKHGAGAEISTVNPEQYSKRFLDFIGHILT
In words: Inhibition of PIP5K2A LIP1 site in human HeLa cells lysate pre incubated for 15 mins followed by ADP acyl phosphate probe addition and measured after 10 mins by LC-MS/MS analysis.

Assay [2] concerns the target Epidermal growth factor receptor (Homo sapiens, UniProt P00533). Description: Inhibition of EGFR in human HeLa cells lysate at 2 uM pre incubated for 15 mins followed by ATP acyl phosphate probe addition and measured after 10 mins by LC-MS/MS analysis relative to control. Particulars: time 25.0 min.
Assay [3] has as its target T2, Phosphatidylinositol 5-phosphate 4-kinase type-2 gamma (Homo sapiens) (UniProt Q8TBX8).
T2 sequence (whole entry): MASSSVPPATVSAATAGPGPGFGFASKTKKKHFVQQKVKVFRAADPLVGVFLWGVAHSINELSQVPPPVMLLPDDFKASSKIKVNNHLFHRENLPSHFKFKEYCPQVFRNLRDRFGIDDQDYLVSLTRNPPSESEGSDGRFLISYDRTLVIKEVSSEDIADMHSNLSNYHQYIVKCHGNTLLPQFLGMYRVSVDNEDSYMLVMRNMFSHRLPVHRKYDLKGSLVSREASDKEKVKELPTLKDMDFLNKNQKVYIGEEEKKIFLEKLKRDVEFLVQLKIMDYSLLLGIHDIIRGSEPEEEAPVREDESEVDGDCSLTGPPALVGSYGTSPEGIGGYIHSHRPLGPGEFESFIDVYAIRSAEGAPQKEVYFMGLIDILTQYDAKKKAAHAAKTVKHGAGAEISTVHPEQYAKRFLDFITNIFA
Description: Inhibition of PIP5K2C LIP1 site in human HeLa cells lysate at 2 uM pre incubated for 15 mins followed by ATP acyl phosphate probe addition and measured after 10 mins by LC-MS/MS analysis relative to control. Particulars: time 25.0 min.

Assay [4] deals with Mitogen-activated protein kinase kinase kinase 20 (Homo sapiens, UniProt Q9NYL2). Description: Inhibition of ZAK in human HeLa cells lysate at 50 uM pre incubated for 15 mins followed by ATP acyl phosphate probe addition and measured after 10 mins by LC-MS/MS analysis relative to control. Particulars: time 25.0 min.
For assay [5], the target named is Peripheral plasma membrane protein CASK (Homo sapiens) (UniProt O14936). Description: Inhibition of CASK in human HeLa cells lysate at 10 uM pre incubated for 15 mins followed by ADP acyl phosphate probe addition and measured after 10 mins by LC-MS/MS analysis relative to control. Particulars: time 25.0 min. The essentials:
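KiNativ profiling in HeLa lysate (5 mg/mL total protein). Lysate incubated 15 min with inhibitor at 50, 10, 2, 0.8 or 0 μM. ATP or ADP acylphosphate probe then added (5 μM final) and reacted 10 min. Reaction stopped with urea and analysed by targeted MS, using up to four fragment ions per kinase peptide-probe conjugate. % inhibition taken against untreated lysate. Run in duplicate.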

In assay [6] the target is T3, Dual specificity mitogen-activated protein kinase kinase 4 (Homo sapiens) (UniProt P45985).
T3 sequence (whole entry): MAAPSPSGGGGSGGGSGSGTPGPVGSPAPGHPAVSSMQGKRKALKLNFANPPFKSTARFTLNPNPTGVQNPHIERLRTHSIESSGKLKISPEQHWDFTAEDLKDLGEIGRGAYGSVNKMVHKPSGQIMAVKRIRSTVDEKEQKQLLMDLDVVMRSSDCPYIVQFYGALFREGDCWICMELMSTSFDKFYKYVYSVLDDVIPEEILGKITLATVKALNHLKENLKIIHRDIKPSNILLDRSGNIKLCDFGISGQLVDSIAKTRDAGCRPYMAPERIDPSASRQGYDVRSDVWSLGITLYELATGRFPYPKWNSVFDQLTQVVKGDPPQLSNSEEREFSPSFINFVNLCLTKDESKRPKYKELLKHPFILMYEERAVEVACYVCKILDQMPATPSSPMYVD
Description: Inhibition of MAP2K4 in human HeLa cells lysate at 2 uM pre incubated for 15 mins followed by ATP acyl phosphate probe addition and measured after 10 mins by LC-MS/MS analysis relative to control. Particulars: time 25.0 min.

In assay [7] the target is T4, Serine/threonine-protein kinase Nek9 (Homo sapiens) (UniProt Q8TD19).
T4 sequence (whole entry): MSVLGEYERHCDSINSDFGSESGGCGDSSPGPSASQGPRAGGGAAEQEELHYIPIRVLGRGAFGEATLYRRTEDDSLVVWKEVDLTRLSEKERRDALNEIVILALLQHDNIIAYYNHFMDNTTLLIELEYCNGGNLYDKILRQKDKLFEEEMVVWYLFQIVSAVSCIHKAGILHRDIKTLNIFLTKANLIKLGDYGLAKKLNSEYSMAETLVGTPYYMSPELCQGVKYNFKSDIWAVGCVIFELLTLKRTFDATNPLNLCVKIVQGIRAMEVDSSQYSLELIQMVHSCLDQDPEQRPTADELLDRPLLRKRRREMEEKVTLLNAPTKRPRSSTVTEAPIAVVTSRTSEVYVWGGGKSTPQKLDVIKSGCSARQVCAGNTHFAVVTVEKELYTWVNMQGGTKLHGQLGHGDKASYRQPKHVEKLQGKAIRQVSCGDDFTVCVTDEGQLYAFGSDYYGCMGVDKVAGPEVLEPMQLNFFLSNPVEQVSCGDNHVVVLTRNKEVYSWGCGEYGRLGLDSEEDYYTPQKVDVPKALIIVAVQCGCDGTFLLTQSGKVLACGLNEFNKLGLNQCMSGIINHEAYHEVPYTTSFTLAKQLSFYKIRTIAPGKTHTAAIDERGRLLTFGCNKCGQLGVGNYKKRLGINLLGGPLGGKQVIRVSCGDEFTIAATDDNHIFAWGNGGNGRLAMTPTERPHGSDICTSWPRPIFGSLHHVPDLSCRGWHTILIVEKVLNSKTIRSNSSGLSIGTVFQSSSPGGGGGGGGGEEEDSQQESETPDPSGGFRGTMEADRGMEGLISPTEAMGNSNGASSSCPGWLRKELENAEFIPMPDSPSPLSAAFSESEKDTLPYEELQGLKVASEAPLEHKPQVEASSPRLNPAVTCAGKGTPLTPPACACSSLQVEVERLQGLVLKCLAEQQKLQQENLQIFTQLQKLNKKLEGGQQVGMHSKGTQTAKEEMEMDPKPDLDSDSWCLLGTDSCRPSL
Description: Inhibition of NEK9 in human HeLa cells lysate at 50 uM pre incubated for 15 mins followed by ATP acyl phosphate probe addition and measured after 10 mins by LC-MS/MS analysis relative to control. The settings on record: time 25.0 min.

pIC50: −log10 of the molar value.

Sequence of Mitogen-activated protein kinase kinase kinase 20 (Q9NYL2 2-800 limits assumed): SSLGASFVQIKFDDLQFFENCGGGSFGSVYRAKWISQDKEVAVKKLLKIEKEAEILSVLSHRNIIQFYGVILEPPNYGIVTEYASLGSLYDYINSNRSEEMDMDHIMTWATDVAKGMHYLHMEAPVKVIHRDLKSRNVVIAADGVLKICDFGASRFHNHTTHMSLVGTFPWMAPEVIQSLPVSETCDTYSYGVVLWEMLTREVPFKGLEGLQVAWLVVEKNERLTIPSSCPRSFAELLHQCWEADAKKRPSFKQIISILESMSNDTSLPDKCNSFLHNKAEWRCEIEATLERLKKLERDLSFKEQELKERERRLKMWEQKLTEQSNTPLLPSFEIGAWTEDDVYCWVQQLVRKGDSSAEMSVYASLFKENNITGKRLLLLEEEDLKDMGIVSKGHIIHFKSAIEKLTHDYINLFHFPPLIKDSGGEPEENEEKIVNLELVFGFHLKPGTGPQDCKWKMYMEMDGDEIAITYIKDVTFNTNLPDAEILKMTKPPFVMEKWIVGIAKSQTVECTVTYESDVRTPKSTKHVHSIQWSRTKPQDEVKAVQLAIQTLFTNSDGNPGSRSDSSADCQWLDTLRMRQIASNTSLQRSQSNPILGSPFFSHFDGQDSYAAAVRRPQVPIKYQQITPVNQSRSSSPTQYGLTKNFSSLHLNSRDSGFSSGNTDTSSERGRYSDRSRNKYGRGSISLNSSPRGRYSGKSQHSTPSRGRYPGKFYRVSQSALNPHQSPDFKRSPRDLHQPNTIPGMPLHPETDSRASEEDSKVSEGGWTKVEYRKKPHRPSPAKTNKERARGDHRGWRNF
Sequence of Epidermal growth factor receptor (P00533 whole entry): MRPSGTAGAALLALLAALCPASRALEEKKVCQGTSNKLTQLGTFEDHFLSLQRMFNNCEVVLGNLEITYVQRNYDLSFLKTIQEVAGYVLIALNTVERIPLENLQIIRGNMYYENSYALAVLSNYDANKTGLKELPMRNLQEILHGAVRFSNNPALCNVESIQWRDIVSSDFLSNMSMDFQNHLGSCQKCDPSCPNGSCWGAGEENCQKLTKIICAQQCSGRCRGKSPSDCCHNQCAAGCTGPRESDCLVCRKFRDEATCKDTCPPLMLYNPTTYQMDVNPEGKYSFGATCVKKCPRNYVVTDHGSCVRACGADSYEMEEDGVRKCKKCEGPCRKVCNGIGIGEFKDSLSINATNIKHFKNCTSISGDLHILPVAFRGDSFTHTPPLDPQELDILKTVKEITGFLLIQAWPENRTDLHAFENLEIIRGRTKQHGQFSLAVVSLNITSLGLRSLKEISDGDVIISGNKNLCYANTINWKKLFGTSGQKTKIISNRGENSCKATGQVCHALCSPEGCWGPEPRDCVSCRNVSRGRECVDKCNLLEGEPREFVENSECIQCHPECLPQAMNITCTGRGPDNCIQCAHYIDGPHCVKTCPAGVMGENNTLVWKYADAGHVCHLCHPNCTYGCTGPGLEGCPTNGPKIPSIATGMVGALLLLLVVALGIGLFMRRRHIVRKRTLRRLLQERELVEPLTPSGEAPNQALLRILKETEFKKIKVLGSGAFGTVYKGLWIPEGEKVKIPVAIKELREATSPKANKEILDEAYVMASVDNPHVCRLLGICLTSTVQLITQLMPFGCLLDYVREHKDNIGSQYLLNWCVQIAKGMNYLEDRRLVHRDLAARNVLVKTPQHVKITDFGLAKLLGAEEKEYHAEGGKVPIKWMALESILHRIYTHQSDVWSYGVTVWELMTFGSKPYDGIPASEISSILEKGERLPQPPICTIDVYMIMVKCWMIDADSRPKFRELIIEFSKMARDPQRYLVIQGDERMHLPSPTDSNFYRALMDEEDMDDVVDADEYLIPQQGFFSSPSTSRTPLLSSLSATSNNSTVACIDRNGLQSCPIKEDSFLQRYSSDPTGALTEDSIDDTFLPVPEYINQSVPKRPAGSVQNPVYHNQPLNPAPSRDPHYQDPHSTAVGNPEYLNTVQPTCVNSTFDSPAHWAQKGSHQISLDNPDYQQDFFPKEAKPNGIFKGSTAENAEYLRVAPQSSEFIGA
Sequence of Peripheral plasma membrane protein CASK (Homo sapiens) (O14936 whole entry, the tested form may be a part): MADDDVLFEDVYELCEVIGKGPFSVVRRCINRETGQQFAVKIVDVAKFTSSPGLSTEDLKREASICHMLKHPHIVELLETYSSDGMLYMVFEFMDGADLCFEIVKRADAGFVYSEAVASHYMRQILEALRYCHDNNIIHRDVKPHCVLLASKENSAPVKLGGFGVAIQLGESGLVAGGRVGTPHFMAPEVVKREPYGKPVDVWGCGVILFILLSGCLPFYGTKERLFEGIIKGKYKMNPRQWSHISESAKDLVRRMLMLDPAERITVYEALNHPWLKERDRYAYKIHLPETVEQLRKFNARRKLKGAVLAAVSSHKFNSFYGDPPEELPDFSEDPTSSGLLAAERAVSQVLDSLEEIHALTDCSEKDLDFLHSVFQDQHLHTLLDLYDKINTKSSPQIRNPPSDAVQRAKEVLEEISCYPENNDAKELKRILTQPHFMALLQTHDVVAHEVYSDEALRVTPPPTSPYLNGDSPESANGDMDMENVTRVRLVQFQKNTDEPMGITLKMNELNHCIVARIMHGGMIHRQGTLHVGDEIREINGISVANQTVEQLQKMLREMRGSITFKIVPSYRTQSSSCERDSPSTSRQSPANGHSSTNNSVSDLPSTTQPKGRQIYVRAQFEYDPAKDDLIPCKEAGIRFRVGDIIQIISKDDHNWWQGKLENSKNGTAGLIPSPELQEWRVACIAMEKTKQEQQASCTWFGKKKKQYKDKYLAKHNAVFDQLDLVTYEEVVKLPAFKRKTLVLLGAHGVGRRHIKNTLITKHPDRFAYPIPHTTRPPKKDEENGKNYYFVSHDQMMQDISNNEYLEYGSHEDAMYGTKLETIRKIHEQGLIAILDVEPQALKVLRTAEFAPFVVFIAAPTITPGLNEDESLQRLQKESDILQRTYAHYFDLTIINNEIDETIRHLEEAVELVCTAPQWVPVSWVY

As a reminder, the pIC50 is the IC50 on a negative log10 scale, so that one unit is a factor of ten. Read a high pIC50 as a small IC50. A word on the inhibition: it is the change of the read-out against control, counted positive when it falls. For `CCOc1cc(N2CCC(O)CC2)ccc1Nc1ncc2c(n1)N(C)c1ccccc1C(=O)N2C`, the pIC50 in assay [1] is < 4.30. The inhibition in assay [2] is 2.5%; in assay [3], -3.7%; in assay [4], 33.3%; in assay [5], -8.1%; in assay [6], 4.8%; in assay [7], -1.6%.
